Measured values: ChEMBL document CHEMBL3525931, “Stereoselective interaction of pantoprazole with ABCG2. II. In vitro flux analysis” (Drug Metab Dispos, 2012)

Legend:
[1] = Observed permeability in MDCK2 cells assessed as apical to basolateral transport at 200 uM after 0.5 to 1 hrs by HPLC method; type: ADME, cell-based, Canis lupus familiaris; details: dog, mdck-ii
Procedure, shortened: (§1)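 Mock (empty pcDNA3.1) or rat Abcg2/human ABCG2-transfected MDCKII, G418-selected, seeded on 3.0-μm Transwell filters at 1.0×10^6 cells/well, grown 4 days to TEER >200 Ω·cm². Single isomer loaded apical or basolateral in serum-free Opti-MEM I with 0.2 μCi/ml [3H]mannitol, 37°C 5% CO2. Receiver sampled at 0.5 and 1 h. Quantified by HPLC-UV 290 nm. Permeability = initial rate/(area × donor concentration). Efflux ratio = B→A rate / A→B rate. n = 3, mean ± S.D.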

ABCG2 [2] = molecular target: T1, ABCG2 (Homo sapiens, UniProt Q9UNQ0); experiment: Asymmetry efflux ratio in MDCK2 cells expressing human ABCG2 assessed as ABCG2-mediated drug transport ratio at 30 uM after 0.5 to 1 hrs by HPLC method; type: ADME, cell-based; procedure, shortened: as §1
T1 sequence (Q9UNQ0 whole entry): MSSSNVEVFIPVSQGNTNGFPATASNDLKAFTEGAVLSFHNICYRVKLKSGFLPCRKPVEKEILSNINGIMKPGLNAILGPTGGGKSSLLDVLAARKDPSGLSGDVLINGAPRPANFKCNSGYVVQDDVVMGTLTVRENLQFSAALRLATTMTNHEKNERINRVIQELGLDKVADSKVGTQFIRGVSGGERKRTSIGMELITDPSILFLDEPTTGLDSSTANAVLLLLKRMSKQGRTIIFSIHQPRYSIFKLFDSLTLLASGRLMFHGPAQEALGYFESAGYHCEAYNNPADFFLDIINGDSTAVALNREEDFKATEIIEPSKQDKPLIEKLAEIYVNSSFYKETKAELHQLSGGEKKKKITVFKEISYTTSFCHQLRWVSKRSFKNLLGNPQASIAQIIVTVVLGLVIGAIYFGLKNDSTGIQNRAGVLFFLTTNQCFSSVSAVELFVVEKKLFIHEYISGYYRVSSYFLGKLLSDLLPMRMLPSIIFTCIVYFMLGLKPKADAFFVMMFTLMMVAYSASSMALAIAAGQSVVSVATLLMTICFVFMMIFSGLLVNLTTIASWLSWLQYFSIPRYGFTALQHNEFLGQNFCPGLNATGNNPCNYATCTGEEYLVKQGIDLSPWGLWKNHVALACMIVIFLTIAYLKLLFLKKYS

[3] = molecular target: T2, Broad substrate specificity ATP-binding cassette transporter ABCG2 (Homo sapiens, UniProt Q9UNQ0); experiment: Observed permeability in MDCK2 cells expressing human ABCG2 assessed as ABCG2-mediated apical to basolateral transport at 30 uM after 0.5 to 1 hrs by HPLC method; type: ADME, cell-based; details: mdck-ii; procedure, shortened: as §1
T2 sequence (Q9UNQ0 whole entry): T1 sequence (Q9UNQ0 whole entry)

[4] = molecular target: T2, Broad substrate specificity ATP-binding cassette transporter ABCG2; experiment: Observed permeability in MDCK2 cells expressing human ABCG2 assessed as ABCG2-mediated basolateral to apical transport at 3 uM after 0.5 to 1 hrs by HPLC method; type: ADME, cell-based; details: mdck-ii; procedure, shortened: as §1
ABCG2 [5] = molecular target: T1, ABCG2; experiment: Asymmetry efflux ratio in MDCK2 cells expressing human ABCG2 assessed as ABCG2-mediated drug transport ratio at 50 uM after 0.5 to 1 hrs by HPLC method; type: ADME, cell-based; procedure, shortened: as §1
[6] = molecular target: T2, Broad substrate specificity ATP-binding cassette transporter ABCG2; experiment: Observed permeability in MDCK2 cells expressing human ABCG2 assessed as ABCG2-mediated basolateral to apical transport at 10 uM after 0.5 to 1 hrs by HPLC method; type: ADME, cell-based; details: mdck-ii; procedure, shortened: as §1
[7] = molecular target: T2, Broad substrate specificity ATP-binding cassette transporter ABCG2; experiment: Observed permeability in MDCK2 cells expressing human ABCG2 assessed as ABCG2-mediated apical to basolateral transport at 10 uM after 0.5 to 1 hrs by HPLC method; type: ADME, cell-based; details: mdck-ii; procedure, shortened: as §1
[8] = Observed permeability in MDCK2 cells assessed as basolateral to apical transport at 200 uM after 0.5 to 1 hrs by HPLC method; type: ADME, cell-based, Canis lupus familiaris; details: dog, mdck-ii; procedure, shortened: as §1
ABCG2 [9] = molecular target: T3, ABCG2 (Rattus norvegicus, UniProt Q80W57); experiment: Asymmetry efflux ratio in MDCK2 cells expressing rat ABCG2 assessed as ABCG2-mediated drug transport ratio at 10 uM after 0.5 to 1 hrs by HPLC method; type: ADME, cell-based; procedure, shortened: as §1
T3 sequence (Q80W57 whole entry): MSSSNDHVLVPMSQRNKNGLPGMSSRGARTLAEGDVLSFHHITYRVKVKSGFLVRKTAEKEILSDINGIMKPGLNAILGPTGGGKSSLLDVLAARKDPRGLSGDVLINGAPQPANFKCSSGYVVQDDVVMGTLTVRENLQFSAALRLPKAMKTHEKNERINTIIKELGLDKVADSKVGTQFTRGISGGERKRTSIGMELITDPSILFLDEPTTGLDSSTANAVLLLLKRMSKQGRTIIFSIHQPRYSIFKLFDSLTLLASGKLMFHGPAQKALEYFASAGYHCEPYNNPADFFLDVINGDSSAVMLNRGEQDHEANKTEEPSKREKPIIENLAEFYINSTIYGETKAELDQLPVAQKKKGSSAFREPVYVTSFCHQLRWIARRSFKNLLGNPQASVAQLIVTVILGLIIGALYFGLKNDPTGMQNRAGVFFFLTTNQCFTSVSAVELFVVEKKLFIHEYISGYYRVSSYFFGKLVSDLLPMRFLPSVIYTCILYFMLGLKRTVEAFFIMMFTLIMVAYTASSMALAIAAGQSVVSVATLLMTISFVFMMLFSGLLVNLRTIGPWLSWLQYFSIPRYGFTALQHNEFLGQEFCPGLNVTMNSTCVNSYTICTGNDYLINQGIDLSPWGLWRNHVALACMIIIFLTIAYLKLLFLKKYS

[10] = molecular target: T4, Broad substrate specificity ATP-binding cassette transporter ABCG2 (Rattus norvegicus, UniProt Q80W57); experiment: Observed permeability in MDCK2 cells expressing rat ABCG2 assessed as ABCG2-mediated apical to basolateral transport at 50 uM after 0.5 to 1 hrs by HPLC method; type: ADME, cell-based; details: mdck-ii; procedure, shortened: as §1
T4 sequence (Q80W57 whole entry): T3 sequence (Q80W57 whole entry)

[11] = Observed permeability in MDCK2 cells assessed as apical to basolateral transport at 50 uM after 0.5 to 1 hrs by HPLC method; type: ADME, cell-based, Canis lupus familiaris; details: dog, mdck-ii; procedure, shortened: as §1
[12] = Asymmetry efflux ratio in MDCK2 cells assessed as drug transport ratio at 10 uM after 0.5 to 1 hrs by HPLC method; type: ADME, cell-based, Canis lupus familiaris, MDCK-II; details: dog, MDCK; procedure, shortened: as §1
[13] = molecular target: T4, Broad substrate specificity ATP-binding cassette transporter ABCG2; experiment: Observed permeability in MDCK2 cells expressing rat ABCG2 assessed as ABCG2-mediated apical to basolateral transport at 30 uM after 0.5 to 1 hrs by HPLC method; type: ADME, cell-based; details: mdck-ii; procedure, shortened: as §1
[14] = molecular target: T4, Broad substrate specificity ATP-binding cassette transporter ABCG2; experiment: Observed permeability in MDCK2 cells expressing rat ABCG2 assessed as ABCG2-mediated apical to basolateral transport at 10 uM after 0.5 to 1 hrs by HPLC method; type: ADME, cell-based; details: mdck-ii; procedure, shortened: as §1
[15] = molecular target: T2, Broad substrate specificity ATP-binding cassette transporter ABCG2; experiment: Observed permeability in MDCK2 cells expressing human ABCG2 assessed as ABCG2-mediated basolateral to apical transport at 30 uM after 0.5 to 1 hrs by HPLC method; type: ADME, cell-based; details: mdck-ii; procedure, shortened: as §1
ABCG2 [16] = molecular target: T3, ABCG2; experiment: Asymmetry efflux ratio in MDCK2 cells expressing rat ABCG2 assessed as ABCG2-mediated drug transport ratio at 200 uM after 0.5 to 1 hrs by HPLC method; type: ADME, cell-based; procedure, shortened: as §1
[17] = Observed permeability in MDCK2 cells assessed as basolateral to apical transport at 3 uM after 0.5 to 1 hrs by HPLC method; type: ADME, cell-based, Canis lupus familiaris; details: dog, mdck-ii; procedure, shortened: as §1
[18] = Asymmetry efflux ratio in MDCK2 cells assessed as drug transport ratio at 3 uM after 0.5 to 1 hrs by HPLC method; type: ADME, cell-based, Canis lupus familiaris, MDCK-II; details: dog, MDCK; procedure, shortened: as §1

Papp [1] [uL/hr/cm2] | efflux ratio at 30 µM (ABCG2 [2]) | Papp [3] [uL/hr/cm2] | Papp [4] [uL/hr/cm2] | efflux ratio at 50 µM (ABCG2 [5]) | Papp [6] [uL/hr/cm2] | Papp [7] [uL/hr/cm2] | Papp [8] [uL/hr/cm2] | efflux ratio at 10 µM (ABCG2 [9]) | Papp [10] [uL/hr/cm2] | Papp [11] [uL/hr/cm2] | efflux ratio at 10 µM [12] | Papp [13] [uL/hr/cm2] | Papp [14] [uL/hr/cm2] | Papp [15] [uL/hr/cm2] | efflux ratio at 200 µM (ABCG2 [16]) | Papp [17] [uL/hr/cm2] | efflux ratio at 3 µM [18] | SMILES
130 | 3.12 | 67.6 | 254 | 1.44 | 255 | 31.6 | 135 | 7.44 | 109 | 121 | 1.06 | 92.5 | 30.1 | 211 | 1.07 | 120 | 1.01 | COc1ccnc(C[S@+]([O-])c2nc3cc(OC(F)F)ccc3[nH]2)c1OC
142 | 5.5 | 43.6 | 258 | 2.45 | 246 | 42.2 | 140 | 11 | 79.1 | 123 | 1.07 | 33.5 | 20.9 | 240 | 1.29 | 117 | 1.01 | COc1ccnc(C[S@@+]([O-])c2nc3cc(OC(F)F)ccc3[nH]2)c1OC
